In ChEMBL document CHEMBL1781968, “δ-Carbolines and their ring-opened analogs: synthesis and evaluation against fungal and bacterial opportunistic pathogens” (Eur J Med Chem, 2011):
Converted amounts (≈) assume the structure as drawn.

Key:
[1] = Cytotoxicity against african green monkey Vero cell after 48 hrs by neutral red uptake assay; format: cell-based; conditions: chlorocebus sabaeus, Vero cells; read-out: TC50
How it was run: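 VERO kidney fibroblasts seeded at 25,000 cells/well and incubated 24 h. Compounds added, highest concentration 10 μg/mL, then 48 h further incubation. Viable cells measured by neutral red assay. IC50 taken from growth-inhibition dose curves. Doxorubicin as positive control, DMSO as vehicle control.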

Candida albicans = assay: Antifungal activity against Candida albicans ATCC 90028 by NCCLS method; format: functional, organism-based
How it was run: (§1)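 Modified NCCLS microdilution for fungi. Samples in DMSO serially diluted with 0.9% saline, in duplicate, final concentrations from 20 μg/mL down. Inocula matched to 0.5 McFarland (630 nm) and diluted in Sabouraud dextrose broth. Growth, solvent and medium controls included. OD 530 nm read before and after incubation. IC50 from percent growth curve. MIC is no detectable growth. MFC is lowest concentration killing the organism.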

Cryptococcus neoformans = assay: Antifungal activity against Cryptococcus neoformans ATCC 90113 by NCCLS method; format: functional, organism-based; how it was run: as §1
Aspergillus fumigatus = assay: Antifungal activity against Aspergillus fumigatus ATCC 204305 by NCCLS method; format: functional, organism-based; how it was run: as §1
Staphylococcus aureus [2] = assay: Antibacterial activity against Staphylococcus aureus ATCC 29213 by NCCLS method; format: functional, organism-based
How it was run: (§2)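 Broth microdilution (modified NCCLS). Samples in DMSO serially diluted in 0.9% saline, tested in duplicate, highest final concentration 20 μg/mL. Inoculum matched to 0.5 McFarland standard by absorbance at 630 nm, then diluted in cation-adjusted Mueller–Hinton broth. Growth, solvent and medium controls on each plate. Absorbance at 530 nm read before and after incubation. IC50 taken from percent growth versus concentration plot; MIC is lowest concentration with no detectable growth; MBC is lowest concentration killing the organism.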

Staphylococcus aureus [3] = assay: Antibacterial activity against methicillin-resistant Staphylococcus aureus ATCC 33591 by NCCLS method; format: functional, organism-based; how it was run: as §2
Escherichia coli = assay: Antibacterial activity against Escherichia coli by NCCLS method; format: functional, organism-based
How it was run: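 Modified NCCLS broth microdilution. DMSO-dissolved samples serially diluted in 0.9% saline, tested in duplicate, final concentrations starting at 20 μg/mL. Inoculum set to 0.5 McFarland (absorbance 630 nm) and diluted in cation-adjusted Mueller–Hinton broth. Growth, solvent and medium controls on each plate. Read at 530 nm before and after incubation. IC50 from percent growth versus concentration. MIC is lowest concentration with no detectable growth.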

[4] = system: Mycobacterium intracellulare; assay: Antibacterial activity against Mycobacterium intracellular ATCC 23068 by alamar blue method; format: functional, organism-based
How it was run: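 Modified Alamar blue method (Franzblau). Samples in DMSO serially diluted in 0.9% saline, in duplicate, final concentrations starting at 20 μg/mL. Inoculum adjusted to 0.5 McFarland, then diluted in Middlebrook 7H9 with OADC enrichment plus 5% Alamar blue. Fluorescence read (ex 544/em 590 nm) before and after incubation. IC50 from percent growth versus concentration. MIC is no detectable growth.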

SMILES | CC50 at 48 h [1] | MFC (Candida albicans) | MIC (Cryptococcus neoformans) | IC50 (Aspergillus fumigatus) | MFC (Aspergillus fumigatus) | MIC (Aspergillus fumigatus) | IC50 (Staphylococcus aureus [2]) | MBC (Staphylococcus aureus [2]) | MIC (Staphylococcus aureus [2]) | IC50 (Staphylococcus aureus [3]) | MBC (Staphylococcus aureus [3]) | MIC (Staphylococcus aureus [3]) | IC50 (Escherichia coli) | MBC (Escherichia coli) | MIC (Escherichia coli) | IC50 [4] | MBC [4] | MIC [4] | also measured
C[n+]1cccc2c1c1cc(F)ccc1n2CCCCCC1CCCCC1.[I-] | > 10 µg/mL | 20 µg/mL | 1.3 µg/mL | 12 µg/mL | > 20 µg/mL | 20 µg/mL | 0.7 µg/mL | 20 µg/mL | 1.3 µg/mL | 2.8 µg/mL | 20 µg/mL | 5 µg/mL | 13 µg/mL | > 20 µg/mL | > 20 µg/mL | 1.2 µg/mL | 5 µg/mL | 2.5 µg/mL | IC50 (Candida albicans): 6.5 µg/mL; MIC (Candida albicans): 20 µg/mL; IC50 (Cryptococcus neoformans): 0.6 µg/mL; MFC (Cryptococcus neoformans): 1.3 µg/mL
CSc1ccc(N(CCCCCC2CCCCC2)c2ccc[n+](C)c2)cc1.[I-] | > 10 µg/mL | – | – | – | 10 µg/mL | 10 µg/mL | 0.3 µg/mL | 5 µg/mL | 0.6 µg/mL | 1 µg/mL | 2.5 µg/mL | 2.5 µg/mL | 5.2 µg/mL | 20 µg/mL | 20 µg/mL | 1 µg/mL | 5 µg/mL | 1.3 µg/mL | –
C[n+]1cccc(N(CCCCCC2CCCCC2)c2cccc(Cl)c2)c1.[I-] | > 10 µg/mL | – | – | 12 µg/mL | 20 µg/mL | 20 µg/mL | 0.34 µg/mL | 5 µg/mL | 0.63 µg/mL | 1.3 µg/mL | 5 µg/mL | 2.5 µg/mL | 6.5 µg/mL | > 20 µg/mL | > 20 µg/mL | 2.1 µg/mL | 5 µg/mL | 2.5 µg/mL | IC50 (Cryptococcus neoformans): 0.72 µg/mL
C[n+]1cccc2c1c1cccc(Cl)c1n2CCCCCC1CCCCC1.[I-] | > 10 µg/mL | 5 µg/mL | 0.6 µg/mL | 16 µg/mL | 20 µg/mL | 20 µg/mL | 0.2 µg/mL | 10 µg/mL | 0.3 µg/mL | 1.2 µg/mL | 5 µg/mL | 2.5 µg/mL | 5.7 µg/mL | > 20 µg/mL | > 20 µg/mL | 0.5 µg/mL | 5 µg/mL | 0.6 µg/mL | IC50 (Candida albicans): 2.5 µg/mL; MIC (Candida albicans): 5 µg/mL; IC50 (Cryptococcus neoformans): 0.3 µg/mL; MFC (Cryptococcus neoformans): 0.6 µg/mL
C[n+]1cccc(N(CCCCCC2CCCCC2)c2ccccc2Cl)c1.[I-] | – | – | – | – | > 20 µg/mL | > 20 µg/mL | 0.3 µg/mL | 10 µg/mL | 0.6 µg/mL | 1.1 µg/mL | 10 µg/mL | 2.5 µg/mL | 7.6 µg/mL | > 20 µg/mL | > 20 µg/mL | 2.1 µg/mL | 5 µg/mL | 2.5 µg/mL | –
Cc1ccccc1N(CCCCCC1CCCCC1)c1ccc[n+](C)c1.[I-] | – | – | – | – | – | – | 0.3 µg/mL | 10 µg/mL | 0.6 µg/mL | 1 µg/mL | 10 µg/mL | 2.5 µg/mL | 9.4 µg/mL | > 20 µg/mL | > 20 µg/mL | 1.6 µg/mL | 2.5 µg/mL | 2.5 µg/mL | –
Cc1cccc(N(CCCCCC2CCCCC2)c2ccc[n+](C)c2)c1.[I-] | – | – | – | – | – | – | 0.7 µg/mL | 5 µg/mL | 1.3 µg/mL | 1.2 µg/mL | 5 µg/mL | 2.5 µg/mL | 7.7 µg/mL | > 20 µg/mL | > 20 µg/mL | 1.1 µg/mL | 5 µg/mL | 1.3 µg/mL | –
C[n+]1cccc(N(CCCCCC2CCCCC2)c2ccc(C(F)(F)F)cc2)c1.[I-] | > 10 µg/mL | – | – | – | 5 µg/mL | 2.5 µg/mL | – | – | – | 0.9 µg/mL | 2.5 µg/mL | 2.5 µg/mL | 3.5 µg/mL | 20 µg/mL | 20 µg/mL | 1 µg/mL | 1.3 µg/mL | 1.3 µg/mL | –
C[n+]1cccc(N(CCCCCC2CCCCC2)c2ccccc2C(F)(F)F)c1.[I-] | – | – | – | – | – | – | 0.3 µg/mL | 10 µg/mL | 0.3 µg/mL | 0.6 µg/mL | 5 µg/mL | 1.3 µg/mL | 9.1 µg/mL | > 20 µg/mL | > 20 µg/mL | 1.2 µg/mL | 2.5 µg/mL | 3.5 µg/mL | –
C[n+]1cccc2c1c1cc(C(F)(F)F)ccc1n2CCCCCC1CCCCC1.[I-] | > 10 µg/mL | 20 µg/mL | 0.6 µg/mL | 18 µg/mL | > 20 µg/mL | > 20 µg/mL | 0.4 µg/mL | 10 µg/mL | 0.6 µg/mL | 1.2 µg/mL | 10 µg/mL | 2.5 µg/mL | 7.6 µg/mL | > 20 µg/mL | > 20 µg/mL | 0.8 µg/mL | 2.5 µg/mL | 1.3 µg/mL | IC50 (Candida albicans): 5.8 µg/mL; MIC (Candida albicans): 10 µg/mL; IC50 (Cryptococcus neoformans): 0.4 µg/mL; MFC (Cryptococcus neoformans): 1.3 µg/mL
CCc1ccc(N(CCCCCC2CCCCC2)c2ccc[n+](C)c2)cc1.[I-] | – | – | – | – | – | – | 0.2 µg/mL | 5 µg/mL | 3 µg/mL | 0.7 µg/mL | 2.5 µg/mL | 1.3 µg/mL | 4 µg/mL | 20 µg/mL | 20 µg/mL | 0.6 µg/mL | 5 µg/mL | 1.3 µg/mL | –
C[n+]1cccc(N(CCCCCC2CCCCC2)c2cccc(C(F)(F)F)c2)c1.[I-] | – | – | – | – | – | – | – | – | – | 1.5 µg/mL | 5 µg/mL | 2.5 µg/mL | 4.5 µg/mL | > 20 µg/mL | > 20 µg/mL | 2 µg/mL | 2.5 µg/mL | 2.5 µg/mL | –
C[C@@H]1[C@H](O)[C@@H](C)/C=C/C=C/C=C/C=C/C=C/C=C/C=C/[C@H](O[C@@H]2O[C@H](C)[C@@H](O)[C@H](N)[C@@H]2O)C[C@@H]2O[C@](O)(C[C@@H](O)C[C@@H](O)[C@H](O)CC[C@@H](O)C[C@@H](O)CC(=O)O[C@H]1C)C[C@H](O)[C@H]2C(=O)O [AMPHOTERICIN B] | – | – | 0.63 µg/mL (≈ 0.682 µM) | – | 5 µg/mL (≈ 5.41 µM) | 1.3 µg/mL (≈ 1.41 µM) | – | – | – | – | – | – | – | – | – | – | – | – | MFC (Cryptococcus neoformans): 0.63 µg/mL (≈ 0.682 µM)
O=C(O)c1cn(C2CC2)c2cc(N3CCNCC3)c(F)cc2c1=O [CIPROFLOXACIN] | – | – | – | – | – | – | – | 0.5 µg/mL (≈ 1.51 µM) | 0.3 µg/mL (≈ 0.905 µM) | – | 0.5 µg/mL (≈ 1.51 µM) | 0.3 µg/mL (≈ 0.905 µM) | 0.005 µg/mL (≈ 0.0151 µM) | 0.6 µg/mL (≈ 1.81 µM) | 0.3 µg/mL (≈ 0.905 µM) | – | > 20 µg/mL | 0.5 µg/mL (≈ 1.51 µM) | –
Cc1ccc(N(CCCCCC2CCCCC2)c2ccc[n+](C)c2)cc1.[I-] | > 10 µg/mL | – | – | – | 5 µg/mL | 5 µg/mL | – | – | – | 1 µg/mL | 2.5 µg/mL | 2.5 µg/mL | 4.5 µg/mL | > 20 µg/mL | 20 µg/mL | 1.5 µg/mL | 2.5 µg/mL | 2.5 µg/mL | –
C[n+]1c2ccccc2cc2[nH]c3ccccc3c21.[I-] [CRYPTOLEPTINE IODIDE] | 3.2 µg/mL | – | 12.5 µg/mL | – | – | – | 10 µg/mL | – | – | 20 µg/mL | – | – | – | – | – | – | – | – | MIC (Candida albicans): > 250 µg/mL
C[n+]1cccc(N(CCCCCC2CCCCC2)c2ccccc2)c1.[I-] | > 10 µg/mL | > 20 µg/mL | – | 20 µg/mL | > 20 µg/mL | > 20 µg/mL | 0.7 µg/mL | 10 µg/mL | 1.3 µg/mL | 3.4 µg/mL | 20 µg/mL | 10 µg/mL | 7.6 µg/mL | > 20 µg/mL | > 20 µg/mL | 2.1 µg/mL | 2.5 µg/mL | 2.5 µg/mL | –
COc1ccccc1N(CCCCCC1CCCCC1)c1ccc[n+](C)c1.[I-] | – | – | – | – | – | – | 0.4 µg/mL | 20 µg/mL | 0.6 µg/mL | 1.2 µg/mL | 20 µg/mL | 5 µg/mL | 14 µg/mL | > 20 µg/mL | > 20 µg/mL | 1.9 µg/mL | 2.5 µg/mL | 2.5 µg/mL | –
C[n+]1cccc2c1c1ccccc1n2CCCCCC1CCCCC1.[I-] | 7.5 µg/mL | > 20 µg/mL | 0.63 µg/mL | 0.45 µg/mL | 5 µg/mL | 0.63 µg/mL | – | – | – | 1.5 µg/mL | 5 µg/mL | 2.5 µg/mL | 5 µg/mL | > 20 µg/mL | > 20 µg/mL | 0.55 µg/mL | 2.5 µg/mL | 1.3 µg/mL | IC50 (Candida albicans): 3 µg/mL; MIC (Candida albicans): 5 µg/mL; IC50 (Cryptococcus neoformans): 0.45 µg/mL; MFC (Cryptococcus neoformans): 5 µg/mL
C[n+]1cccc(N(CCCCCC2CCCCC2)c2ccc(Cl)cc2)c1.[I-] | > 10 µg/mL | > 20 µg/mL | – | – | > 20 µg/mL | 1.6 µg/mL | 1.5 µg/mL | – | 3.1 µg/mL | – | – | – | – | – | – | 1 µg/mL | – | 1.6 µg/mL | –
